Among the data in ChEMBL document CHEMBL1909611, “Identification and SAR of selective inducible nitric oxide synthase (iNOS) dimerization inhibitors” (Bioorg Med Chem Lett, 2011) are inhibition and EC50 values, retold here.

Each structure is given as a SMILES string.

What all share (type): cell-based
The target in test [1] is T1, Nitric oxide synthase 3 (Homo sapiens) (UniProt P29474).
T1 sequence (whole entry): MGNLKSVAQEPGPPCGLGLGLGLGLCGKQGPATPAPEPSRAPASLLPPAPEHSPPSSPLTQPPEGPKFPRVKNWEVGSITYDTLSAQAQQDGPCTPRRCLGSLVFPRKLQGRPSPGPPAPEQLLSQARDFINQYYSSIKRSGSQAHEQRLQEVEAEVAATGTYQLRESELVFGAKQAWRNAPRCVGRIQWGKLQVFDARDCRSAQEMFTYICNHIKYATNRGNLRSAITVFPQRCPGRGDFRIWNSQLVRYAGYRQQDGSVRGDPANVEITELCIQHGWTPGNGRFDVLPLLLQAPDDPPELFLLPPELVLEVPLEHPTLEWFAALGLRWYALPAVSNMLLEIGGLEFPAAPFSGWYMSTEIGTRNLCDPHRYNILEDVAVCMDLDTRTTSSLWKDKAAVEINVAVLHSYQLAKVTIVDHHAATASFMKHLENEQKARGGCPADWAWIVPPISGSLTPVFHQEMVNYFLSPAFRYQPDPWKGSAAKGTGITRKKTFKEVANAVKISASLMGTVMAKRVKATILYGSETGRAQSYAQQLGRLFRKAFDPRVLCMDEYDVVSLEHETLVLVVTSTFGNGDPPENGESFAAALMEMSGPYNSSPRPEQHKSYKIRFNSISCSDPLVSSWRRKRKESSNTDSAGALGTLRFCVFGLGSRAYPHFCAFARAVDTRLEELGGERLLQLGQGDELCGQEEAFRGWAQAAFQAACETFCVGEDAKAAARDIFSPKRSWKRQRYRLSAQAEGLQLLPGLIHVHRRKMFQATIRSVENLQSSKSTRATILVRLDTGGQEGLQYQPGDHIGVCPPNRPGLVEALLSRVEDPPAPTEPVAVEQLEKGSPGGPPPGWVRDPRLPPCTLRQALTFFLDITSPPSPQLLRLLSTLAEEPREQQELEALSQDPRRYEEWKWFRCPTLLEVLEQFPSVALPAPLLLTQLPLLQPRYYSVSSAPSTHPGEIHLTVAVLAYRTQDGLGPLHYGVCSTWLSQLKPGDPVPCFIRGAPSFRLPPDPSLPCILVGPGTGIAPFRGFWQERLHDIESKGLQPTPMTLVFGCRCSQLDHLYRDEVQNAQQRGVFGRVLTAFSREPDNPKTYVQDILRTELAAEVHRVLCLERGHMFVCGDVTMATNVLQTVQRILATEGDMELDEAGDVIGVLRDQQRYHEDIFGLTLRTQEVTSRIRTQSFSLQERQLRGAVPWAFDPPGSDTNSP
Nature of the test: Inhibition of human eNOS expressed in HEK293 cells assessed as inhibition A23187-induced nitric oxide production at 100 uM incubated for 24 hrs measured after 18 hrs of A23187 challenge by 2,3-diaminonaphthalene assay. Summed up:
(§1)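 Transiently transfected cells plated at 5e5 cells/ml; compounds added immediately by pin transfer. Incubated 24 h with compound, then activated by ionophore (0.8 µM final). Fluorescence (ex 360/em 425 nm) read after raising pH with NaOH (0.12 N final). Values are mean of three experiments with SD. At 100 µM, <50% inhibition is reported as >100.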

The target of test [2] is T2, Nitric oxide synthase 1 (Homo sapiens, UniProt P29475). The test can be described thus: Inhibition of human nNOS expressed in HEK293 cells assessed as inhibition ionomycin-induced nitric oxide production incubated for 24 hrs measured after 18 hrs of ionomycin challenge by 2,3-diaminonaphthalene assay. Summed up:
as §1

In test [3] the target is Nitric oxide synthase, inducible (Homo sapiens, UniProt P35228). Nature of the test: Inhibition of human iNOS expressed in human HEK293 cells assessed as nitrite accumulation after 18 hrs by 2,3-diaminonapthalene assay. In outline: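 Transiently transfected cells plated at 5e5 cells/ml; compounds added immediately by pin transfer. Incubated 18 h for nitrite accumulation. Fluorescence (ex 360/em 425 nm) read after raising pH with NaOH (0.12 N final). Values are mean of three experiments with SD. At 100 µM, <50% inhibition is reported as >100.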
Sequence of Nitric oxide synthase, inducible (P35228 whole entry): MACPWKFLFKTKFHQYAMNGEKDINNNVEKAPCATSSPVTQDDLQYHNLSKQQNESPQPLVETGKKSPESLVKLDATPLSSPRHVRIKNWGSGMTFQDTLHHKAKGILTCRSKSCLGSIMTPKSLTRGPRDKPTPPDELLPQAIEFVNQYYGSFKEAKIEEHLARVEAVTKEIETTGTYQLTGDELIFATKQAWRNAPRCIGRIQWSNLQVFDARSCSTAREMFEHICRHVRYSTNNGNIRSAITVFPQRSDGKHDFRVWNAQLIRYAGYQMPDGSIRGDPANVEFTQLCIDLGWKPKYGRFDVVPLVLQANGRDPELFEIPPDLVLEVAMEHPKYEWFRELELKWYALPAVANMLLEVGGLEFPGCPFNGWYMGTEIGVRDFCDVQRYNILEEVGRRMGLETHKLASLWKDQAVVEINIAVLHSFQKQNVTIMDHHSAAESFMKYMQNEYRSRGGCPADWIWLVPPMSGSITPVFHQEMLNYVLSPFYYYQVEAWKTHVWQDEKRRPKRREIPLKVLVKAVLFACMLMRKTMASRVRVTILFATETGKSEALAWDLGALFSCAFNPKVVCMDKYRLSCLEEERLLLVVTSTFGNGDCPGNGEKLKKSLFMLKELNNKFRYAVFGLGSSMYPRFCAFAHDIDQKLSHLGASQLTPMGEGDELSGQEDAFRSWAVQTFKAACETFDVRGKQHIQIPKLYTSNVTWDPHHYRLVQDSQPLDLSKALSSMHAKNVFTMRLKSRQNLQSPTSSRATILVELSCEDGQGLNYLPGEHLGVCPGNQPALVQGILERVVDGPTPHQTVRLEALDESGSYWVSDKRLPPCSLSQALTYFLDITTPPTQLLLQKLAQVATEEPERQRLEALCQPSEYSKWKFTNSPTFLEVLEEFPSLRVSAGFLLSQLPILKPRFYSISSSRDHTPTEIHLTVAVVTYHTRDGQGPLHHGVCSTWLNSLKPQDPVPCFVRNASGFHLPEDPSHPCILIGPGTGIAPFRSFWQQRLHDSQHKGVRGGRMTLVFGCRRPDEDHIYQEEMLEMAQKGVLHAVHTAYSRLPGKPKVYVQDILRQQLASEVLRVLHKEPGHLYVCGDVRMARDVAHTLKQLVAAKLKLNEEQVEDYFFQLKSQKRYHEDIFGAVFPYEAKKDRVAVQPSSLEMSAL

The target in test [4] is T3, Nitric oxide synthase 3 (Homo sapiens, UniProt P29474).
T3 sequence (P29474 whole entry): T1 sequence (whole entry)
The test can be described thus: Inhibition of human eNOS expressed in HEK293 cells assessed as inhibition A23187-induced nitric oxide production incubated for 24 hrs measured after 18 hrs of A23187 challenge by 2,3-diaminonaphthalene assay. Summed up: as §1

In test [5] the target is T2, Nitric oxide synthase 1. The test can be described thus: Inhibition of human nNOS expressed in HEK293 cells assessed as inhibition ionomycin-induced nitric oxide production at 100 uM incubated for 24 hrs measured after 18 hrs of ionomycin challenge by 2,3-diaminonaphthalene assay. Summed up: as §1

T2 sequence (P29475 whole entry): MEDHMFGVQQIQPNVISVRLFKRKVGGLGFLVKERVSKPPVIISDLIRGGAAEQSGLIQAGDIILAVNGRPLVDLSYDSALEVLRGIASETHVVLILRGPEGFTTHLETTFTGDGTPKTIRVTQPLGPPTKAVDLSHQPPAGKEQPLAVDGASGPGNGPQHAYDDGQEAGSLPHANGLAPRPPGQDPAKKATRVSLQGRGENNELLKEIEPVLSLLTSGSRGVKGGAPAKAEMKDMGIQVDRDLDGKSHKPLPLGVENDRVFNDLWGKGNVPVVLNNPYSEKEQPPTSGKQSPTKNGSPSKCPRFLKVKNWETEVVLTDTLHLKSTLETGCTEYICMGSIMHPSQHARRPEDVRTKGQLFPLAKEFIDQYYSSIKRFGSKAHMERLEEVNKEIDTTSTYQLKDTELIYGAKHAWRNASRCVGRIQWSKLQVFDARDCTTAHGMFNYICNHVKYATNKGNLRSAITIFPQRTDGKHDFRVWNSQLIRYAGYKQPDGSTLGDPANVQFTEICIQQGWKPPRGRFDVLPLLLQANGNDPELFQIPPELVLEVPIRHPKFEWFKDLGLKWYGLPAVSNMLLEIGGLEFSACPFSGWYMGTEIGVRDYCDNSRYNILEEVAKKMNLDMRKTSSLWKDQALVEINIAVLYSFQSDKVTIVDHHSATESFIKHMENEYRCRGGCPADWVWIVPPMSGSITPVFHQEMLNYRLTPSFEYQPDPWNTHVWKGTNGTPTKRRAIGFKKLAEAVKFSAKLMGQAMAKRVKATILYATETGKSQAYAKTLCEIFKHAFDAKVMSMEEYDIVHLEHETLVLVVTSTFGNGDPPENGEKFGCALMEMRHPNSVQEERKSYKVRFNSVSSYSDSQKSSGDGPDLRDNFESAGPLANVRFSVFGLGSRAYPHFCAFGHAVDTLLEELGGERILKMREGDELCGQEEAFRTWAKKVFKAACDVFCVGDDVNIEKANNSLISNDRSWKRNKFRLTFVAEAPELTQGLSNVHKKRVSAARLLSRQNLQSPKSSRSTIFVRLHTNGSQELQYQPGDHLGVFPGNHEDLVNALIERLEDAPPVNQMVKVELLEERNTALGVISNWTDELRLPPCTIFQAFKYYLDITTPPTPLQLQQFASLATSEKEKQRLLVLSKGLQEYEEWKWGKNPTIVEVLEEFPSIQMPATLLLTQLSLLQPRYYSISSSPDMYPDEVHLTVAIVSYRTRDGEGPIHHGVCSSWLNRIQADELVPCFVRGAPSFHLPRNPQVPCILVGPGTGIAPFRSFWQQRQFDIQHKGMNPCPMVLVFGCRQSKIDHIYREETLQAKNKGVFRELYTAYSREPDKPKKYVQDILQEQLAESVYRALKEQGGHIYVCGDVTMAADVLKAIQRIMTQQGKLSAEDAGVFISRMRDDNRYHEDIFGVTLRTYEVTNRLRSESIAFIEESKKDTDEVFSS

In the case of `Cc1cc(C2CCCN2C(=O)NCCc2ccc3c(c2)OCO3)nc(-n2ccnc2)n1` (centres undefined), the inhibition in test [1] is less than 50%. In addition, the EC50 in test [2] was 2.7 µM; in test [3], 0.009 µM; in test [4] it was more than 100 µM.
Take `Cc1cc(C2CCCN2C(=O)CNCc2ccc3c(c2)OCO3)nc(-n2ccnc2)n1` (centres undefined): the inhibition in test [1] is less than 50%. For the same compound, the EC50 was 6.6 µM in test [2], 0.03 µM in test [3] and more than 100 µM in test [4].
For `Cn1cnc(CN(CCCNCc2ccc3c(c2)OCO3)c2nc(-n3ccnc3)ns2)c1`, in that order: less than 50%, 18 µM, 0.071 µM and more than 100 µM.
On to `Oc1ccc(CN(CCCNCc2ccc3c(c2)OCO3)c2nc(-n3ccnc3)ns2)cc1`, for which the inhibition in test [1] was less than 50%. Besides, the EC50 was 11 µM in test [2], 0.042 µM in test [3] and more than 100 µM in test [4].
For the compound `CCOC(=O)CN(CCCNCc1ccc2c(c1)OCO2)c1nc(-n2ccnc2)ns1`, the inhibition in test [1] is less than 50%. For the same compound, the EC50 in test [2] is 7.6 µM; in test [3], 0.034 µM; in test [4] it was more than 100 µM.
Regarding `c1cn(-c2nsc(N(CCCNCc3ccc4c(c3)OCO4)C3CC3)n2)cn1`, the inhibition in test [1] was less than 50%. Also, the EC50 in test [2] is 36 µM; in test [3] it was 0.056 µM; in test [4], more than 100 µM.
Take `Cc1cc(CNC(=O)NCCc2ccc3c(c2)OCO3)nc(-n2ccnc2)n1`: the inhibition in test [5] and in test [1] was less than 50% each time. For the same compound, the EC50 in test [2] was more than 100 µM; in test [3], 0.014 µM; in test [4], more than 100 µM.
Turning to `CCCN(CCCNCc1ccc2c(c1)OCO2)c1nc(-n2ccnc2)ns1`, in test [1], the inhibition is less than 50%. The EC50 in test [2] was 2.3 µM; in test [3], 0.009 µM; in test [4], more than 100 µM.
With `COc1ccc(CNCCCN(C)c2nc(-n3ccnc3)ns2)cc1OC`, the inhibition in test [5] and in test [1] was less than 50% each time. Further, the EC50 was more than 100 µM in test [2], 0.76 µM in test [3] and more than 100 µM in test [4].
As for `Cc1cc(C2CCCN2CCN(C)Cc2ccc3c(c2)OCO3)nc(-n2ccnc2)n1` (centres undefined), in test [1], the inhibition is less than 50%. The EC50 is 3.9 µM in test [2], 0.004 µM in test [3] and more than 100 µM in test [4].
As to `CN(CCCNCc1ccc2c(c1)OC(F)(F)O2)c1nc(-n2ccnc2)ns1`, the inhibition in test [5] and in test [1] was less than 50% throughout. Besides, the EC50 was more than 100 µM in test [2], 8.9 µM in test [3] and more than 100 µM in test [4].
In the case of `COc1ccc(CNCCCN(C)c2nc(-n3ccnc3)ns2)cc1`, the inhibition in test [5] and in test [1] was less than 50% throughout. The figures for the EC50 in test [2], in test [3] and in test [4] were more than 100 µM, 0.36 µM and more than 100 µM, respectively.
For the compound `Cc1cc(C2CCCN2CC(=O)NCc2ccc3c(c2)OCO3)nc(-n2ccnc2)n1` (centres undefined), in test [1], the inhibition was less than 50%. In addition, the EC50 is 9.5 µM in test [2], 0.036 µM in test [3] and more than 100 µM in test [4].
`N#CCN(CCCNCc1ccc2c(c1)OCO2)c1nc(-n2ccnc2)ns1`: the inhibition in test [1] is less than 50%. Besides, the half-maximal effective concentration (EC50) in test [2] is 7.2 µM; in test [3], 0.012 µM; in test [4], more than 100 µM.
Regarding `c1cn(-c2nsc(N(CCCNCc3ccc4c(c3)OCO4)Cc3nccs3)n2)cn1`, the inhibition in test [1] was less than 50%. Further, the EC50 was 0.31 µM in test [2], 0.006 µM in test [3] and more than 100 µM in test [4].
Taken in the same sequence, the figures for `CNC(=O)CN(CCCNCc1ccc2c(c1)OCO2)c1nc(-n2ccnc2)ns1` were less than 50%, 7.2 µM, 0.059 µM and more than 100 µM.
As for `c1cn(-c2nsc(N(CCCNCc3ccc4c(c3)OCO4)Cc3nnn[nH]3)n2)cn1`, the inhibition in test [5] and in test [1] was less than 50% in each case. Besides, the EC50 in test [2] is more than 100 µM; in test [3], 4 µM; in test [4], more than 100 µM.
Regarding `c1csc(CN(CCCNCc2ccc3c(c2)OCO3)c2nc(-n3ccnc3)ns2)c1`, the inhibition in test [1] is less than 50%. Moreover, the EC50 was 0.69 µM in test [2], 0.009 µM in test [3] and more than 100 µM in test [4].
As to `c1cn(-c2nsc(N(CCCNCc3ccc4c(c3)OCO4)Cc3ccc4occc4c3)n2)cn1`, in test [1], the inhibition is less than 50%. In addition, the EC50 in test [2] was 7.9 µM; in test [3], 0.09 µM; in test [4], more than 100 µM.
For `Cc1cc(C(C)NCCN(C)Cc2ccc3c(c2)OCO3)nc(-n2ccnc2)n1` (centres undefined), the inhibition in test [1] is less than 50%. For the same compound, the values for the EC50 in test [2], in test [3] and in test [4] were 6 µM, 0.029 µM and more than 100 µM, respectively.
Take `Cc1cc(-c2cccn2CCN(C)Cc2ccc3c(c2)OCO3)nc(-n2ccnc2)n1`: the inhibition in test [5] and in test [1] was less than 50% in each case. Moreover, the EC50 is more than 100 µM in test [2], 1.8 µM in test [3] and more than 100 µM in test [4].
With `c1cncc(CN(CCCNCc2ccc3c(c2)OCO3)c2nc(-n3ccnc3)ns2)c1`, in test [1], the inhibition is less than 50%. For the same compound, the EC50 in test [2] was 0.48 µM; in test [3] it was 0.005 µM; in test [4], more than 100 µM.
On to `c1coc(CN(CCCNCc2ccc3c(c2)OCO3)c2nc(-n3ccnc3)ns2)c1`, for which the inhibition in test [1] was less than 50%. Also, the EC50 was 2.1 µM in test [2], 0.014 µM in test [3] and more than 100 µM in test [4].
With `CN(CCCNCc1ccc2c(c1)OCCO2)c1nc(-n2ccnc2)ns1`, the inhibition in test [1] is less than 50%. In addition, the half-maximal effective concentration (EC50) in test [2] is 24 µM; in test [3], 0.048 µM; in test [4] it was more than 100 µM.
As to `Cc1cc(CCCCNCc2ccc3c(c2)OCO3)nc(-n2ccnc2)n1`, the inhibition in test [5] and in test [1] was less than 50% in each case. The EC50 is more than 100 µM in test [2], 0.02 µM in test [3] and more than 100 µM in test [4].
As for `NC(=O)CN(CCCNCc1ccc2c(c1)OCO2)c1nc(-n2ccnc2)ns1`, the inhibition in test [1] is less than 50%. Further, the EC50 is 11 µM in test [2], 0.081 µM in test [3] and more than 100 µM in test [4].
Turning to `Cc1cc(CNC(=O)CNCc2ccc3c(c2)OCO3)nc(-n2ccnc2)n1`, the inhibition in test [5] and in test [1] was less than 50% in each case. Besides, the figures for the EC50 in test [2], in test [3] and in test [4] were more than 100 µM, 0.293 µM and more than 100 µM, respectively.
`Cc1cc(C(C)NCCOCc2ccc3c(c2)OCO3)nc(-n2ccnc2)n1` (centres undefined): the inhibition in test [5] and in test [1] was less than 50% each time. Moreover, the EC50 was more than 100 µM in test [2], 0.29 µM in test [3] and more than 100 µM in test [4].
For `CN(C)c1ccc(CN(CCCNCc2ccc3c(c2)OCO3)c2nc(-n3ccnc3)ns2)cc1`, the inhibition in test [1] was less than 50%. Besides, the EC50 in test [2] was 6.8 µM; in test [3], 0.163 µM; in test [4] it was more than 100 µM.
As for `CN(CCCNCCc1ccc2c(c1)OCO2)c1nc(-n2ccnc2)ns1`, the inhibition in test [1] is less than 50%. The EC50 is 47 µM in test [2], 0.23 µM in test [3] and more than 100 µM in test [4].
